Results reported in ChEMBL document CHEMBL4014343 (J Med Chem, 2017).
Calls of active or inactive are those of the source.

Assays:
[1] = tested on: SK-OV-3; test: Growth inhibition of human SKOV3 cells incubated for 48 hrs by sulforhodamine B assay; type: functional, cell-based
[2] = molecular target: T1, Insulin-like growth factor 1 receptor (Homo sapiens, UniProt P08069); test: Inhibition of IGF1R in human HeLa cells assessed as reduction in Akt phosphorylation at Ser473 residue after 24 hrs by immunoblot analysis; type: cell-based
Outline: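 Cells in their medium with 10% FBS exposed to rising concentrations for 24 h; whole-cell lysates immunoblotted for p-Akt (S473) and total Akt; PI3K inhibitor at 10 μM as positive control.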

[3] = tested on: OVCAR-4; test: Growth inhibition of human OVCAR4 cells incubated for 48 hrs by sulforhodamine B assay; type: functional, cell-based
[4] = tested on: UACC-257; test: Growth inhibition of human UACC257 cells incubated for 48 hrs by sulforhodamine B assay; type: functional, cell-based
Outline: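 NCI-60 panel growth inhibition, run by the U.S. National Cancer Institute; GI50 values are means of two test series.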

[5] = tested on: HOP-62; test: Growth inhibition of human HOP62 cells incubated for 48 hrs by sulforhodamine B assay; type: functional, cell-based
[6] = tested on: LOX IMVI; test: Growth inhibition of human LOXIMVI cells incubated for 48 hrs by sulforhodamine B assay; type: functional, cell-based
[7] = tested on: HOP-92; test: Growth inhibition of human HOP92 cells incubated for 48 hrs by sulforhodamine B assay; type: functional, cell-based
[8] = tested on: SNB-75; test: Growth inhibition of human SNB75 cells incubated for 48 hrs by sulforhodamine B assay; type: functional, cell-based
[9] = tested on: Hs-578T; test: Growth inhibition of human Hs 578T cells incubated for 48 hrs by sulforhodamine B assay; type: functional, cell-based
[10] = tested on: K562; test: Growth inhibition of human K562 cells incubated for 48 hrs by sulforhodamine B assay; type: functional, cell-based
[11] = tested on: NCI/ADR-RES; test: Growth inhibition of human NCI/ADR-RES cells incubated for 48 hrs by sulforhodamine B assay; type: functional, cell-based
[12] = tested on: HCT-15; test: Growth inhibition of human HCT15 cells incubated for 48 hrs by sulforhodamine B assay; type: functional, cell-based
[13] = molecular target: T1, Insulin-like growth factor 1 receptor; test: Inhibition of IGF1R in human MCF7 cells assessed as reduction in Akt phosphorylation at Ser473 residue at 1 uM after 15 mins by immunoblot analysis; type: cell-based
Outline: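 MCF7 exposed to 1 μM and harvested at 15 min, 30 min, 1, 4 and 6 h; lysates immunoblotted with p-Akt (S473) antibody.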

[14] = tested on: MDA-MB-435; test: Growth inhibition of human MDA-MB-435 cells incubated for 48 hrs by sulforhodamine B assay; type: functional, cell-based

T1 sequence (P08069 31-736 limits assumed): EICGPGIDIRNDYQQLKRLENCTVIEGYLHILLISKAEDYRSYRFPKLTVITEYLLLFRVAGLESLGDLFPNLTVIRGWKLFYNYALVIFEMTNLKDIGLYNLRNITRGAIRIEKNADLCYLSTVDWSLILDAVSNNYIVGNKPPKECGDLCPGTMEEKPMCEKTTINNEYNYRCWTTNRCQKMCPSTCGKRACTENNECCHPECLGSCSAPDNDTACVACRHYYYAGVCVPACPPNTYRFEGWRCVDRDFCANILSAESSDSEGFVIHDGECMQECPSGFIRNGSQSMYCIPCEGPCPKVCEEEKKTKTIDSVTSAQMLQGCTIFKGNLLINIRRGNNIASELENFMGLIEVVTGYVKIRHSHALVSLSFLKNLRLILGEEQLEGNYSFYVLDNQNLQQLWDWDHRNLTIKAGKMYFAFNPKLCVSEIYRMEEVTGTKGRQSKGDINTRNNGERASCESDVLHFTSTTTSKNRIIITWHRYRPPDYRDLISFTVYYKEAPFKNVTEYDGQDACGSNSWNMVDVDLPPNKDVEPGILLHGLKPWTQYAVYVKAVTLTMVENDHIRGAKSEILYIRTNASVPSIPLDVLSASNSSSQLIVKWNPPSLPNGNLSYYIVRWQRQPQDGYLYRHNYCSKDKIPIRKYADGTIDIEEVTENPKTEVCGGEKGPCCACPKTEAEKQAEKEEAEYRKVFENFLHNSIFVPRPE
T1 sequence (P08069 741-1367 limits assumed): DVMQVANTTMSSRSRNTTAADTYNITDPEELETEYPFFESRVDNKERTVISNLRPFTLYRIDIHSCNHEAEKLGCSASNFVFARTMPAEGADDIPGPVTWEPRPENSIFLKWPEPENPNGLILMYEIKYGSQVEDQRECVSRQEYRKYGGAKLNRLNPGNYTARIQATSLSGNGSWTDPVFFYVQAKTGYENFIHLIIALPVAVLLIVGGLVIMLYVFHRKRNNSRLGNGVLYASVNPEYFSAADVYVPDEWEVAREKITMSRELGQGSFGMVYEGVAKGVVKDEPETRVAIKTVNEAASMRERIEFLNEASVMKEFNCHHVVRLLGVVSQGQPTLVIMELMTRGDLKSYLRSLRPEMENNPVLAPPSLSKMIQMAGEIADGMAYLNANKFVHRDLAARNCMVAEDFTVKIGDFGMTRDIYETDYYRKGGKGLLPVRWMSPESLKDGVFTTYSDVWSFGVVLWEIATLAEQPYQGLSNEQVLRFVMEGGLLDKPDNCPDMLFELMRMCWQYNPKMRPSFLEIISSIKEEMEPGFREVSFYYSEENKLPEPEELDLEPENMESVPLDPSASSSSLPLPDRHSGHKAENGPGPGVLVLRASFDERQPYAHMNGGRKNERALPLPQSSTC

CN1CCN(CCO/N=C2/C(=C3/C(=O)Nc4ccccc43)Nc3ccccc32)CC1
active: growth inhibition (GI) [1] | inhibition [2] Dose-dependent effect | growth inhibition (GI) [3] | growth inhibition (GI) [4] | growth inhibition (GI) [5] | growth inhibition (GI) [6] | growth inhibition (GI) [7] | growth inhibition (GI) [8] | growth inhibition (GI) [9] | growth inhibition (GI) [10] | growth inhibition (GI) [11] | growth inhibition (GI) [12] | inhibition [13] | growth inhibition (GI) [14]
